Screening results as filed in PubChem BioAssay.
Shown are actives, neighbours in structure and some others; about 1.3% of the full set was active somewhere.
S100A4 inh HTS: blocks human S100A4 binding to myosin IIA peptide; S100A4/TAMRA-MyoIIA peptide fluorescence polarization; AID 652163; 360,000 compounds, 0.14% hits; inhibition, % at 10.7 µM;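 active = mean inhibition of at least 70% across replicates, with every replicate also reaching that level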
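Material: S100A4 monomer protein | Medium: HEPES pH 7.2 with CaCl2, KCl, NaCl, DTT, Triton | Reagent: Labelled myosin peptide probe, 5 nM | Doses: One dose per compound | Times: 5 min incubation before reading | Benchmarks: Neutral control DMSO, positive control TFP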
MLL AF4-AF9 inh: blocks AF4 peptide binding to human AF9 | P42568 | AlphaScreen, biotin-AF4 peptide binding to FLAG-AF9 | inhibition, % at 10 µM | 350,000 compounds, 0.47% hits | AID 651704;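 active = every replicate reaching a set inhibition limit, whatever the replicate mean, cut at about 25% in these data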;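 note: 0% = plate neutral control median and 100% = total signal loss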
RAD54 inh: inhibitors of human RAD54 branch migration. Q92698. RAD54 Holliday junction branch migration, FAM/BHQ fluorescence. inhibition, % at 10.4 µM. 360,000 compounds, 0.14% hits;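 active = mean normalized replicate activity at least 40 and at least half of replicates scoring 40 or more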;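 note: 0% = median of neutral control wells and 100% = median of positive control wells; inhibitors cause a drop in the FAM fluorescence signal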
Target sequence (Q92698 whole entry, looked up): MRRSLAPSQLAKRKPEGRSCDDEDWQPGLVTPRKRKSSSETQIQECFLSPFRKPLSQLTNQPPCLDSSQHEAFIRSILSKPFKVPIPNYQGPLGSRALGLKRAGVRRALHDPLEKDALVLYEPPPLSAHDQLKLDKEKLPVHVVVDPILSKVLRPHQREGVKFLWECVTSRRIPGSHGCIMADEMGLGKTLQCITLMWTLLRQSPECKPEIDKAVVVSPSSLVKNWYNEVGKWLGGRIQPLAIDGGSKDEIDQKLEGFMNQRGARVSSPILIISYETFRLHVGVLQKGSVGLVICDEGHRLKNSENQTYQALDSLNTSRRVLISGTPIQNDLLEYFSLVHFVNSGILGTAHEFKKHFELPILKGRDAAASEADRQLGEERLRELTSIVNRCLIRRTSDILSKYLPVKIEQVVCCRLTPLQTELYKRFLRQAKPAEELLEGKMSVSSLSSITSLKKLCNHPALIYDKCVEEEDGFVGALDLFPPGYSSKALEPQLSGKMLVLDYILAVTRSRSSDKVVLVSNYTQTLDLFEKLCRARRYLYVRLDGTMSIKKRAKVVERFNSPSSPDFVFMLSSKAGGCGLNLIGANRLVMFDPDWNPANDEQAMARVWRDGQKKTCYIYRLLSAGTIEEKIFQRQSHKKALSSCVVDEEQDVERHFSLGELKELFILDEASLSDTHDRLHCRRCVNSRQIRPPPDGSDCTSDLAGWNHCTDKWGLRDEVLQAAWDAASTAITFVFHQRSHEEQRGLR
INS-1E GSIS act: primary screen for activators of insulin secretion dependent on glucose, INS-1E cells, GLuc reporter luminescence | INS-1E GLuc reporter insulin secretion, 2-3 h | activation, % at 16.6 µM | 370,000 compounds, 0.61% hits | AID 743287;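 active = lowest replicate activation of at least 40%, so every replicate reaches that level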;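 note: 0% = median of neutral control wells and 100% = median of IBMX positive control wells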
RAD52 anneal inh: RAD52 (human) annealing inhibition; 360,000 compounds, 0.46% hits; AID 651710; P43351; recombinant RAD52 DNA annealing, FRET fluorescence; inhibition, % at 18.7 µM;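 active = every replicate showing at least 50% inhibition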
* hit, by the source's call; u = inconclusive; x = no result given.

SMILES	S100A4 inh HTS	MLL AF4-AF9 inh	RAD54 inh	INS-1E GSIS act	RAD52 anneal inh
C[C@H]1CN([C@@H](C)CO)C(=O)Cc2cc(NC(=O)c3ccncc3)ccc2O[C@H]1CN(C)Cc1ccc(Oc2ccccc2)cc1	-10	6	-6	-6	-19
N#Cc1ccc(-c2ccc([C@@H]3[C@@H](CO)N4C(=O)CN(C(=O)C5CC5)C[C@H]34)cc2)cc1	83*	2	x	2	5
CN(Cc1c(C(=O)N/N=C/c2cccc(O)c2)nnn1-c1nonc1N)C1CCCCC1	-6	0	4	-8	-7
O=c1cc(CSc2nnc(COc3ccc(Cl)cc3)o2)c2ccccc2[nH]1	x	x	-5	x	x
O=C(Nc1ccc(Cl)cc1)N[C@@H]1CC[C@H](CCNC(=O)c2ccccc2F)O[C@@H]1CO	u	-4	1	-17	-4
COc1cc(C=c2c3ccccc3n3c2cc(-c2ccccc2)[n+]3C)cc(OC)c1OC	-72	29*	x	24	-5
COc1ccc(Nc2nc(OC)nc(N3CCOCC3)n2)cc1	0	13	6	11	-8
COc1cccc(NC(=O)Nc2ccc3c(c2)C(=O)N(C)C[C@@H](OC)[C@H](C)CN(CC2CC2)[C@@H](C)CO3)c1	-15	7	3	1	64*
COc1ccc(/C(C)=N\Nc2nc(-c3ccc(Cl)cc3)cc(C(F)(F)F)n2)cc1OC	3	4	x	64	-16
CC(C)CCn1c(=O)c2ccccc2n2c(CN3CCOCC3)nnc12	16	0	x	45*	-4
CS(=O)(=O)N1[C@H](C#N)[C@H](c2ccccc2-c2ccccc2)[C@@H]1CO	61	-2	x	-17	-11
C[C@@H]1CN([C@H](C)CO)C(=O)c2cc(C#Cc3ccccc3)cnc2O[C@H]1CN(C)S(=O)(=O)c1ccccc1F	45	-7	-1	-7	3
COc1ccc(CCNC(=O)CCc2nc3ccccc3[nH]2)cc1OC	-6	-1	-6	90*	-12
C[C@@H]1CN([C@@H](C)CO)S(=O)(=O)c2ccc(-c3ccccc3)cc2O[C@H]1CN(C)Cc1cccc(F)c1	143*	-1	0	-2	22
Cc1ccc(-c2ccc([C@@H]3[C@@H](CO)N4CCCCN(S(=O)(=O)c5ccccc5C)C[C@H]34)cc2)cc1	0	1	1	-9	-14
CCN(CC)c1ccc(CNc2ccc3c(c2)ncn3CC)cc1	-10	45*	x	-15	5
CC=Cc1ccc2n(c1=O)C[C@@H]1[C@@H](CO)[C@H](C(=O)Nc3ccccc3)[C@H]2N1C(=O)CC1CC1 (mixture of isomers)	4	0	-2	9	-10
CCCN(C)C[C@@H]1Oc2ncc(C#CC3(O)CCCC3)cc2C(=O)N([C@@H](C)CO)C[C@@H]1C	-5	-2	0	-6	3
O=C(CSc1ccc(-c2ccco2)nn1)NC1CCCC1	-2	-1	x	40*	0
CCOC(=O)N1CCN(C2=C(NS(=O)(=O)c3ccc(Br)cc3)C(=O)c3ccccc3C2=O)CC1	0	32*	-5	x	-16
COc1ccccc1NS(=O)(=O)c1cccc(C(=O)N/N=C/c2c(C)nn(-c3ccccc3)c2N2CCCC2)c1	-23	12	x	73*	-21
CC=Cc1ccc2n(c1=O)C[C@H]1[C@H](CO)[C@@H](C(=O)N(C)C)N(CCC(F)(F)F)[C@@H]21 (mixture of isomers)	5	-1	-1	11	-15
CCOc1ccc(-c2nc(C#N)c(N3CCN(Cc4ccccc4)CC3)o2)cc1	2	53*	-3	1	11
CC1CN(S(=O)(=O)c2cc(C(=O)NC(C)c3cccnc3)ccc2Cl)CC(C)O1 (centres undefined)	-1	-3	3	43*	-4
C[C@@H]1CN([C@@H](C)CO)C(=O)c2cc(NS(=O)(=O)c3ccc(Cl)cc3)ccc2O[C@@H]1CN(C)C(=O)Nc1ccc(F)cc1	4	1	4	-4	28
SMILES	S100A4 inh HTS	MLL AF4-AF9 inh	RAD54 inh	INS-1E GSIS act	RAD52 anneal inh
O=C(Cc1cccnc1)N1CC2(C1)[C@H](c1ccccc1)[C@H](CO)N2C(=O)C1CCC1	-2	1	x	-16	-7
C#CC(=O)N(c1ccc(OC)c(OC)c1)C(C(=O)NC1CCCC1)c1cccs1 (centres undefined)	-2	-13	17	37	-17
C[C@H](CO)N1C[C@H](C)[C@H](CN(C)S(=O)(=O)c2cccs2)Oc2c(NC(=O)Nc3cccc4ccccc34)cccc2C1=O	7	-1	2	12	3
N#Cc1ccc(C23OCCN2CCn2c3c3ccccc3[n+]2[O-])cc1 (centres undefined)	3	48*	-2	17	-29
CC1COCC(C)N1C1=C(Cl)C(=O)c2ccccc2C1=O (centres undefined)	5	27*	-4	-27	-30
COc1ccc2c3c(n(C)c2c1)[C@H](CO)NCC31CCN(CC2CC2)CC1	-3	-1	x	14	63*
CCC(=O)Nc1sc(Cc2ccc3c(c2)OCO3)c(C)c1C(N)=O	0	-5	x	67*	-9
CC(C)CC#Cc1ccc([C@@H]2[C@H](CO)N3C(=O)CN(C(=O)c4ccccn4)C[C@@H]23)cc1	107*	0	x	-4	-5
COc1ccc(-c2cc(NC=O)c3ncc(-c4cccc(C(C)=O)c4)n3c2)cc1	-4	-10	0	-9	-73
O=C(NC1CCC1)[C@H]1[C@H](CO)[C@H]2Cn3c(ccc(-c4ccccc4F)c3=O)[C@H]2N1Cc1ccncc1	-5	0	12	1	71*
COc1ccc(-c2cn[nH]c2-c2ccc(OCc3ccc([N+](=O)[O-])cc3)cc2O)cc1OC	0	-1	8	3	-13
COc1ccc(NC(=O)N(C)C[C@H]2Oc3c(NC(=O)NC4CCCCC4)cccc3C(=O)N([C@H](C)CO)C[C@@H]2C)cc1	5	-2	-2	-10	8
COc1cc(NC(=O)c2cccc(C)c2)ccc1NC(=O)c1cc2ccccc2o1	-2	-2	-7	83*	-6
COCCNC(=O)C[C@H]1C[C@@H]2c3cc(NC(=O)c4cccnc4)ccc3O[C@@H]2[C@@H](CO)O1	-4	-1	0	20	-12
O=C(C[C@H]1C[C@@H]2c3cc(NS(=O)(=O)c4ccccc4)ccc3O[C@@H]2[C@H](CO)O1)NCC1CC1	2	0	-1	3	-8
COC(=O)Cn1cc(C#N)c2ccccc21	x	x	7	70*	x
CN(C)C(=O)C[C@@H]1CC[C@@H]2[C@H](COC[C@@H](O)CN2C(=O)c2ccncc2)O1	x	x	4	4	x
O=C(NCC[C@H]1CC[C@H](NS(=O)(=O)c2cccc(F)c2)[C@@H](CO)O1)C1CCC1	2	0	-5	6	8
